# Key:
# [1] = Plasma concentration in rat at 10 mg/kg, po measured at 1 hr; assay type: ADME, organism-based; design: dose 10 mg/kg, route oral
# [2] = biological target: Calcium/calmodulin-dependent protein kinase type IV (Homo sapiens, UniProt Q16566); assay: Inhibition of human CAMK4
# [3] = Plasma concentration in rat at 10 mg/kg, po measured at 6 hrs; assay type: ADME, organism-based; design: dose 10 mg/kg, route oral
# [4] = Plasma concentration in rat at 10 mg/kg, po measured at 24 hrs; assay type: ADME, organism-based; design: dose 10 mg/kg, route oral
# [5] = biological target: RAC-alpha serine/threonine-protein kinase (Homo sapiens, UniProt P31749); assay: Inhibition of human AKT1
# hERG (KCNH2) [6] = biological target: T1, hERG (KCNH2) (Homo sapiens, UniProt Q12809); assay: Inhibition of human ERG at 1 uM after 5 mins by voltage clamp assay relative to control
# T1 sequence (Q12809 whole entry): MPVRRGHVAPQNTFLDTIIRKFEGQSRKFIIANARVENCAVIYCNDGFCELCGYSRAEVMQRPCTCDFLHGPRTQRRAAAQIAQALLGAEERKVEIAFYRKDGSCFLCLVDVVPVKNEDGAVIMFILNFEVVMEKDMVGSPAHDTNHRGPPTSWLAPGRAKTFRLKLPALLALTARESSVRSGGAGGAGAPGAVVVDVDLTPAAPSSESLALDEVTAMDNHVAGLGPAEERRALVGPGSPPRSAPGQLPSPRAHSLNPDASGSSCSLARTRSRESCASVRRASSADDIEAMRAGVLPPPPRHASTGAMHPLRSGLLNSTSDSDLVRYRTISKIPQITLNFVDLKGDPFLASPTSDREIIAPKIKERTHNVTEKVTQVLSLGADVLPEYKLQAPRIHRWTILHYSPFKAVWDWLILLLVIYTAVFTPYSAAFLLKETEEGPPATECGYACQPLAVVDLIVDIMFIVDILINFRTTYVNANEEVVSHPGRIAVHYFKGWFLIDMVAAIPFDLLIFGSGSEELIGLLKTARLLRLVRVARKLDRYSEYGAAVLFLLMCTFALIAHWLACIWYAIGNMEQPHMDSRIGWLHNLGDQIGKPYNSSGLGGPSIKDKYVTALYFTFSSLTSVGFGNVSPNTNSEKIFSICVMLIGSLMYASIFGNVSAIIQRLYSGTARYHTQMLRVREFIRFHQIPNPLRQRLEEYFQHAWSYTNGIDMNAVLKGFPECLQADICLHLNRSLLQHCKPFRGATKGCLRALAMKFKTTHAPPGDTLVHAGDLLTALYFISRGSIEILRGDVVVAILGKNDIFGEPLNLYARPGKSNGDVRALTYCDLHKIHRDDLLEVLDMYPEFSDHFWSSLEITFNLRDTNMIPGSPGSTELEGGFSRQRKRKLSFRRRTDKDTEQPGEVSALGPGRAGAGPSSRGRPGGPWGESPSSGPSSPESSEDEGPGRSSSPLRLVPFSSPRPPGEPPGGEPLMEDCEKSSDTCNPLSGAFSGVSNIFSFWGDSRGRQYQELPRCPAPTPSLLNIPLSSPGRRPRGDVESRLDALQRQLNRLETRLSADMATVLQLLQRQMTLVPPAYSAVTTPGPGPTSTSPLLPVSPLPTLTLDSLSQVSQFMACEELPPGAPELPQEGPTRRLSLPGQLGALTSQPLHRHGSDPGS
# hERG (KCNH2) [7] = biological target: T1, hERG (KCNH2); assay: Inhibition of human ERG expressed in mouse L929 cells at 1 uM by IonWorks assay relative to control; assay type: cell-based; details: mouse L929 cells expressing human ERG
# hERG (KCNH2) [8] = biological target: T1, hERG (KCNH2); assay: Inhibition of human ERG transfected in CHO cells at 5 ug/mL by rubidium efflux assay relative to control; assay type: cell-based; details: CHO cells transfected with human ERG
# hERG (KCNH2) [9] = biological target: T1, hERG (KCNH2); assay: Inhibition of human ERG transfected in CHO cells at 1.5 ug/mL by rubidium efflux assay relative to control; assay type: cell-based; details: CHO cells transfected with human ERG
# [10] = biological target: Cannabinoid receptor 1 (Homo sapiens) (UniProt P21554); assay: Inhibition of CB1 receptor (unknown origin) at 20 ug/mL relative to control
# Cytochrome P450 2C9 [11] = biological target: T2, Cytochrome P450 2C9 (Homo sapiens, UniProt P11712); assay: Time-dependent inhibition of CYP2C9 in human liver microsomes using tolbutamide as substrate incubated for 30 mins prior to substrate addition measured after 30 mins by LC-MS/MS analysis; assay type: ADME, Microsome
# T2 sequence (P11712 whole entry): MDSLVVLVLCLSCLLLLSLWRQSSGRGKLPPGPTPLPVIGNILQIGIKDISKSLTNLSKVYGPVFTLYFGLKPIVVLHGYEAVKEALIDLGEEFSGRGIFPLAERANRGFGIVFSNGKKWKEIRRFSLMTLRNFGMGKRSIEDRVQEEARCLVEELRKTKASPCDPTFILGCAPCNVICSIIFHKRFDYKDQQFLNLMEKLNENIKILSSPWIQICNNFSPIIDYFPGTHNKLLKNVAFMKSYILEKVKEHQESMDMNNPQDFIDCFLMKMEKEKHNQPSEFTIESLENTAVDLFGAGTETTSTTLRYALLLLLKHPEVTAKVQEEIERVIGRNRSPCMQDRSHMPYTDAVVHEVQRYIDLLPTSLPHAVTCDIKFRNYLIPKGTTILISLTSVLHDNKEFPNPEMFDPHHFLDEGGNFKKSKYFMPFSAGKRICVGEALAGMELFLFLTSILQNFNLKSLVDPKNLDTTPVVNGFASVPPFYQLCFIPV
# Cytochrome P450 2D6 [12] = biological target: T3, Cytochrome P450 2D6 (Homo sapiens, UniProt P10635); assay: Time-dependent inhibition of CYP2D6 in human liver microsomes using dextromethorphan as substrate incubated for 30 mins prior to substrate addition measured after 30 mins by LC-MS/MS analysis; assay type: ADME, Microsome
# T3 sequence (P10635 whole entry): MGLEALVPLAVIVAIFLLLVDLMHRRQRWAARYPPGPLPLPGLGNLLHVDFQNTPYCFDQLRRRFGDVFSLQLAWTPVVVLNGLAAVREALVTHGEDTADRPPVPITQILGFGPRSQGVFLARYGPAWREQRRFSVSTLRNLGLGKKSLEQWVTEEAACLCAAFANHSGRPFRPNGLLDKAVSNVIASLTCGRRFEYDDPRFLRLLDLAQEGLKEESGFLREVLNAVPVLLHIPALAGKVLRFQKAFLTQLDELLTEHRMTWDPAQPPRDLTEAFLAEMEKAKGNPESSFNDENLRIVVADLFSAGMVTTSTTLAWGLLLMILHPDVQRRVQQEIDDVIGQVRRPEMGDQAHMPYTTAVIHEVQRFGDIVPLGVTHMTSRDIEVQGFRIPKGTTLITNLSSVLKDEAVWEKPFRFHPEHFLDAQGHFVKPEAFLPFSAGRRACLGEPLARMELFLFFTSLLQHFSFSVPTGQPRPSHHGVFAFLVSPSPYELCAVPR
# Cytochrome P450 3A4 [13] = biological target: T4, Cytochrome P450 3A4 (Homo sapiens, UniProt P08684); assay: Time-dependent inhibition of CYP3A4 in human liver microsomes using 6beta-hydroxylase as substrate incubated for 30 mins prior to substrate addition measured after 30 mins by LC-MS/MS analysis; assay type: ADME, Microsome
# T4 sequence (P08684 whole entry): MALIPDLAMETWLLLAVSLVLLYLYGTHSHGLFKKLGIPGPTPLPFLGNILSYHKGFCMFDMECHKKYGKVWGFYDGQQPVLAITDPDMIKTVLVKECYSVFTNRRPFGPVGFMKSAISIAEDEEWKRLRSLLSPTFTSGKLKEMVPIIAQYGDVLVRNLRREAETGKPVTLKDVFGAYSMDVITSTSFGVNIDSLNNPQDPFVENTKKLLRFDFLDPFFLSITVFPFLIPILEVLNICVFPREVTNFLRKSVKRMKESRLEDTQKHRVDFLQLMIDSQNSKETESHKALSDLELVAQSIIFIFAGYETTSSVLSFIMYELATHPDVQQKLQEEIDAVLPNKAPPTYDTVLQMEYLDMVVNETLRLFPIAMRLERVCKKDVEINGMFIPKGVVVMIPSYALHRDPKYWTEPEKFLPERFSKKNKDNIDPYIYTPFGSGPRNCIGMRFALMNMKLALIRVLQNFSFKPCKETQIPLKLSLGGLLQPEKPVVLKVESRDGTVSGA
# Cytochrome P450 2C9 [14] = biological target: T2, Cytochrome P450 2C9; assay: Inhibition of CYP2C9 in human liver microsomes using tolbutamide as substrate by LC-MS/MS analysis; assay type: ADME, Microsome
# Cytochrome P450 2D6 [15] = biological target: T3, Cytochrome P450 2D6; assay: Inhibition of CYP2D6 in human liver microsomes using dextromethorphan as substrate by LC-MS/MS analysis; assay type: ADME, Microsome
# Cytochrome P450 3A4 [16] = biological target: T4, Cytochrome P450 3A4; assay: Inhibition of CYP3A4 in human liver microsomes using […] as substrate by LC-MS/MS analysis; assay type: ADME, Microsome
# [17] = Cmax in rat at 10 mg/kg, po; assay type: ADME, organism-based; design: dose 10 mg/kg, route oral; details: in vivo
# [18] = AUC in rat at 10 mg/kg, po; assay type: ADME, organism-based; design: dose 10 mg/kg, route oral; details: plasma
# [19] = biological target: Vasopressin V1b receptor (Homo sapiens) (UniProt P47901); assay: Inhibition of vasopressin V1b receptor (unknown origin) at 2 ug/mL relative to control
# [20] = biological target: Oxytocin receptor (Homo sapiens) (UniProt P30559); assay: Inhibition of oxytocin receptor (unknown origin) at 2 ug/mL relative to control
# [21] = biological target: 5-hydroxytryptamine receptor 1A (Homo sapiens) (UniProt P08908); assay: Inhibition of 5HT-1A receptor (unknown origin) at 2 ug/mL relative to control
# [22] = biological target: Neuropeptide Y receptor type 5 (Homo sapiens) (UniProt Q15761); assay: Inhibition of NPYY5 receptor (unknown origin) at 2 ug/mL relative to control
# [23] = biological target: Muscarinic acetylcholine receptor M5 (Homo sapiens) (UniProt P08912); assay: Inhibition of muscarinic M5 receptor (unknown origin) at 2 ug/mL relative to control
# [24] = biological target: Muscarinic acetylcholine receptor M3 (Homo sapiens) (UniProt P20309); assay: Inhibition of muscarinic M3 receptor (unknown origin) at 2 ug/mL relative to control
# [25] = biological target: Muscarinic acetylcholine receptor M2 (Homo sapiens) (UniProt P08172); assay: Inhibition of muscarinic M2 receptor (unknown origin) at 2 ug/mL relative to control
# [26] = biological target: D(2) dopamine receptor (Homo sapiens) (UniProt P14416); assay: Inhibition of dopamine D2 receptor (unknown origin) at 2 ug/mL relative to control
# [27] = biological target: D(1A) dopamine receptor (Homo sapiens) (UniProt P21728); assay: Inhibition of dopamine D1 receptor (unknown origin) at 2 ug/mL relative to control
# [28] = Plasma concentration in rat at 10 mg/kg, po measured at 2 hrs; assay type: ADME, organism-based; design: dose 10 mg/kg, route oral
# [29] = Plasma concentration in rat at 10 mg/kg, po measured at 4 hrs; assay type: ADME, organism-based; design: dose 10 mg/kg, route oral
# [30] = biological target: Cannabinoid receptor 2 (Homo sapiens) (UniProt P34972); assay: Inhibition of CB2 receptor (unknown origin) at 20 ug/mL relative to control
# Cannabinoid receptor 2 (Homo sapiens), sequence (P34972 whole entry): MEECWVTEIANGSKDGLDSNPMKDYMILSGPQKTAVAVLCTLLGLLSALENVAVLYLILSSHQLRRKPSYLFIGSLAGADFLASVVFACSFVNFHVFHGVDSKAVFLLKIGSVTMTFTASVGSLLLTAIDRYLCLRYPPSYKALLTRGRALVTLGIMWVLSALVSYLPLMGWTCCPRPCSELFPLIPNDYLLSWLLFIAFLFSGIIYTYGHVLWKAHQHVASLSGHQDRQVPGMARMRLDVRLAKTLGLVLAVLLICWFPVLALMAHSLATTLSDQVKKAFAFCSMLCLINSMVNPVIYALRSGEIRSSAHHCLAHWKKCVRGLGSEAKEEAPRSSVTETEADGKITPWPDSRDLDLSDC
# [31] = biological target: Alpha-2C adrenergic receptor (Homo sapiens) (UniProt P18825); assay: Inhibition of adrenergic alpha-2C receptor (unknown origin) at 1 ug/mL relative to control
# Alpha-2C adrenergic receptor (Homo sapiens), sequence (P18825 whole entry): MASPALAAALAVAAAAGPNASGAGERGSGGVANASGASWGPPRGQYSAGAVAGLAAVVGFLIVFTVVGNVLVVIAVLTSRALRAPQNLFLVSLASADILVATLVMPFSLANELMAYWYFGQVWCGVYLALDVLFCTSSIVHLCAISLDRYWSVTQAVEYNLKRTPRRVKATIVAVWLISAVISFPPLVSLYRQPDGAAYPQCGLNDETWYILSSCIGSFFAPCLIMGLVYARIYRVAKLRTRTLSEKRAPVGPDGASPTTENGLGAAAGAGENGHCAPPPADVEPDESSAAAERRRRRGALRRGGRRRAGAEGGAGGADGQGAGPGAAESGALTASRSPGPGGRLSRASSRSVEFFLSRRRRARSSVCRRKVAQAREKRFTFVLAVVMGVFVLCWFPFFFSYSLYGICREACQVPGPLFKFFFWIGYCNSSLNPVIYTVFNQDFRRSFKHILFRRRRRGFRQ
# [32] = biological target: Alpha-2B adrenergic receptor (Homo sapiens) (UniProt P18089); assay: Inhibition of adrenergic alpha-2B receptor (unknown origin) at 1 ug/mL relative to control
# [33] = biological target: Alpha-2A adrenergic receptor (Homo sapiens) (UniProt P08913); assay: Inhibition of adrenergic alpha-2A receptor (unknown origin) at 1 ug/mL relative to control
# [34] = biological target: Alpha-1B adrenergic receptor (Homo sapiens) (UniProt P35368); assay: Inhibition of adrenergic alpha-1B receptor (unknown origin) at 1 ug/mL relative to control
# [35] = biological target: Adenosine receptor A2a (Homo sapiens) (UniProt P29274); assay: Inhibition of adenosine A2A receptor (unknown origin) at 2 ug/mL relative to control
# [36] = biological target: Adenosine receptor A1 (Homo sapiens) (UniProt P30542); assay: Inhibition of adenosine A1 receptor (unknown origin) at 2 ug/mL relative to control
# [37] = biological target: Rho-associated protein kinase 2 (Homo sapiens, UniProt O75116); assay: Inhibition of human ROCK2
# [38] = biological target: Serine/threonine-protein kinase PLK3 (Homo sapiens, UniProt Q9H4B4); assay: Inhibition of human PLK3
# [39] = biological target: Hepatocyte growth factor receptor (Homo sapiens, UniProt P08581); assay: Inhibition of human MET
# Hepatocyte growth factor receptor, sequence (P08581 whole entry): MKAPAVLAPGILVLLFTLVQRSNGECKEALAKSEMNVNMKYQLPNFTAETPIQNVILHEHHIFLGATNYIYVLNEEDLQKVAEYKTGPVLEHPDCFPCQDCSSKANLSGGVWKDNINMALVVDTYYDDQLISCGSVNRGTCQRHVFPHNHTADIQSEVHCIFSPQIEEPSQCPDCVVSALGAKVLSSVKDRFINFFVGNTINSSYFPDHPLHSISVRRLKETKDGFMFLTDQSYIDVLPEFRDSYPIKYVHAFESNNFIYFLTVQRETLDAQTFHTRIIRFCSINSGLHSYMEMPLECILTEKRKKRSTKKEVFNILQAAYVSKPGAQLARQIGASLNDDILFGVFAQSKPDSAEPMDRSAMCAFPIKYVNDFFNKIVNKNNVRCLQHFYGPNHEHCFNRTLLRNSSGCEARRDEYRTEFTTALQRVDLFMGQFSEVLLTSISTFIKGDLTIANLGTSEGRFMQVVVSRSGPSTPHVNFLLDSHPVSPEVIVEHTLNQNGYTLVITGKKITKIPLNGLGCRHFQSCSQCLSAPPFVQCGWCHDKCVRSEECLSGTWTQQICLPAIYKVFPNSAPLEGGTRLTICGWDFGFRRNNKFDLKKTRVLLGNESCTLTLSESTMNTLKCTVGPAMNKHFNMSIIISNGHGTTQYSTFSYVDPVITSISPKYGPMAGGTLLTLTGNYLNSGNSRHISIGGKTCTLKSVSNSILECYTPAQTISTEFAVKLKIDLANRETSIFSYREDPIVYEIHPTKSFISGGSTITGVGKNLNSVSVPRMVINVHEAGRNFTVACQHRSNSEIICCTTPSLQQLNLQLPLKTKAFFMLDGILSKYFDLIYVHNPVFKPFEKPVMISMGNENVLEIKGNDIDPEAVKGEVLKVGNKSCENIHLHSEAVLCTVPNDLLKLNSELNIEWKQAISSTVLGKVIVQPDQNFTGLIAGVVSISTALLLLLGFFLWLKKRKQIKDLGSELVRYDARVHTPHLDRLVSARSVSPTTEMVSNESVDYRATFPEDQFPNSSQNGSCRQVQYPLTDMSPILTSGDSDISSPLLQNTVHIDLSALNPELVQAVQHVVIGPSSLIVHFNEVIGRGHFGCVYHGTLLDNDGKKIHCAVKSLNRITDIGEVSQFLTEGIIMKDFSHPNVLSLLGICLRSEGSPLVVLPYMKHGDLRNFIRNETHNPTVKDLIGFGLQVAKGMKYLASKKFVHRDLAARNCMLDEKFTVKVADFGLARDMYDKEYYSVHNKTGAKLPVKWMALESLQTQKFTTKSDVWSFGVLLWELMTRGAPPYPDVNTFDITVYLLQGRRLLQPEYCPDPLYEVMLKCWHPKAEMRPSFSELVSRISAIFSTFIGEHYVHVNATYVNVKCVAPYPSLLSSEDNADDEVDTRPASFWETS
# [40] = biological target: Tyrosine-protein kinase Lck (Homo sapiens, UniProt P06239); assay: Inhibition of human LCK
# [41] = biological target: Inhibitor of nuclear factor kappa-B kinase subunit beta (Homo sapiens, UniProt O14920); assay: Inhibition of human IKKB
# [42] = biological target: Mitogen-activated protein kinase 1 (Homo sapiens, UniProt P28482); assay: Inhibition of human ERK2
# [43] = biological target: Insulin-like growth factor 1 receptor (Homo sapiens, UniProt P08069); assay: Inhibition of human IGF1R
# [44] = biological target: Cyclin-dependent kinase 2 (Homo sapiens, UniProt P24941); assay: Inhibition of human CDK2
# Procedure, shortened: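 Biochemical kinase inhibition assay. Reported values are averages of duplicate or triplicate determinations, with a standard deviation of 10%.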
smiles,measurement,setting,value
COc1ccc2c(c1)C(=O)N(c1nc(C(=O)Nc3cnccc3N3CCNCC3)cs1)C2,concentration at 1 h,[1],57 ng/mL
same,IC50,[2],26 µM
same,concentration at 6 h,[3],252 ng/mL
same,concentration at 24 h,[4],6.29 ng/mL
same,IC50,[5],4.8 µM
same,"inhibition at 5 min, 1 µM",hERG (KCNH2) [6],82%
same,inhibition at 1 µM,hERG (KCNH2) [7],4%
same,inhibition at 5 ug/mL,hERG (KCNH2) [8],65%
same,inhibition at 1.5 ug/mL,hERG (KCNH2) [9],24%
same,inhibition,[10],22.6%
same,IC50,Cytochrome P450 2C9 [11],> 30 µM
same,IC50,Cytochrome P450 2D6 [12],> 30 µM
same,IC50,Cytochrome P450 3A4 [13],> 30 µM
same,IC50,Cytochrome P450 2C9 [14],> 30 µM
same,IC50,Cytochrome P450 2D6 [15],> 30 µM
same,IC50,Cytochrome P450 3A4 [16],> 30 µM
same,Cmax,[17],600 nM
same,AUC,[18],7.2 µM·h
same,inhibition,[19],6.1%
same,inhibition,[20],25.7%
same,inhibition,[21],12.8%
same,inhibition,[22],13.2%
same,inhibition,[23],14.4%
same,inhibition,[24],10.1%
same,inhibition,[25],3.5%
same,inhibition,[26],16.9%
same,inhibition,[27],2.8%
same,concentration at 2 h,[28],150 ng/mL
same,concentration at 4 h,[29],183 ng/mL
same,inhibition,[30],25.1%
same,inhibition,[31],13.8%
same,inhibition,[32],4.2%
same,inhibition,[33],16.1%
same,inhibition,[34],21.8%
same,inhibition,[35],-5.8%
same,inhibition,[36],-3.2%
same,IC50,[37],6.8 µM
same,IC50,[38],> 30 µM
same,IC50,[39],> 30 µM
same,IC50,[40],> 30 µM
same,IC50,[41],> 30 µM
same,IC50,[42],20 µM
same,IC50,[43],30 µM
same,IC50,[44],> 30 µM

# — ChEMBL document CHEMBL2380296, “Structure-based design and optimization of 2-aminothiazole-4-carboxamide as a new class of CHK1 inhibitors” (Bioorg Med Chem Lett, 2013)
